What was measured:
[1] = Growth inhibition of human BE(2)-C cells after 72 hrs by MTT assay; type: functional
How it was run: (§1)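 Cells kept in DMEM with 10% FBS, glutamine, penicillin/streptomycin at 37 °C, 5% CO2; plated in duplicate at 2500–4000 cells/well, dosed 24 h later during log growth. After 72 h drug exposure, MTT read at 540 nm. […] Assays in triplicate, standard error reported.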

[2] = system: HT-29; assay: Growth inhibition of human HT-29 cells after 72 hrs by MTT assay; type: functional; conditions: HT-29, 72 h; how it was run: as §1
[3] = Growth inhibition of human U87 cells after 72 hrs by MTT assay; type: functional, U-87MG ATCC; conditions: U-87 MG; how it was run: as §1
[4] = system: A-431; assay: Growth inhibition of human A431 cells after 72 hrs by MTT assay; type: functional; conditions: A-431, 72 h; how it was run: as §1
[5] = system: DU-145; assay: Growth inhibition of human DU145 cells after 72 hrs by MTT assay; type: functional; conditions: DU-145, 72 h; how it was run: as §1
[6] = system: A2780; assay: Growth inhibition of human A2780 cells after 72 hrs by MTT assay; type: functional; conditions: A2780, 72 h; how it was run: as §1
[7] = system: MCF7; assay: Growth inhibition of human MCF7 cells after 72 hrs by MTT assay; type: functional; conditions: MCF7, 72 h; how it was run: as §1
[8] = Growth inhibition of human MIA cells after 72 hrs by MTT assay; type: functional; how it was run: as §1
[9] = Growth inhibition of human SJ-G2 cells after 72 hrs by MTT assay; type: functional; conditions: SJ-G2, 72 h; how it was run: as §1
[10] = Growth inhibition of mouse SMA cells after 72 hrs by MTT assay; type: functional; how it was run: as §1
[11] = Growth inhibition of human H460 cells after 72 hrs by MTT assay; type: functional; conditions: NCI-H460, 72 h; how it was run: as §1

Compound	GI50 [2]	GI50 [4]	GI50 [5]	GI50 [6]	GI50 [7]	GI50 [1]	GI50 [3]	GI50 [8]	GI50 [9]	GI50 [10]	GI50 [11]
Cc1cc2c(c3oc(CCCC#N)cc13)C(=O)c1c(O)cccc1C2=O	1.9 µM	13 µM	0.46 µM	6.5 µM	4.7 µM	0.99 µM	11 µM	2.6 µM	32 µM	5.4 µM	15 µM
Cc1cc2c(c3oc(C(C)O)cc13)C(=O)c1c(OC(C)C)cccc1C2=O (stereo unspecified)	24 µM	19 µM	28 µM	16 µM	24 µM	20 µM	35 µM	19 µM	14 µM	29 µM	17 µM
Cc1cc2c(c3oc(CCCC#N)cc13)C(=O)c1c(OC(C)C)cccc1C2=O	11 µM	9.8 µM	7.7 µM	6.4 µM	5.9 µM	23 µM	6.1 µM	10 µM	8.4 µM	10 µM	9.4 µM
Cc1cc2c(c3oc(=O)c(C(C)(C)O)cc13)C(=O)c1c(OC(C)C)cccc1C2=O	30 µM	19 µM	40 µM	28 µM	20 µM	27 µM	30 µM	23 µM	14 µM	30 µM	22 µM
Cc1cc2c(c3oc(CCCCl)cc13)C(=O)c1c(OC(C)C)cccc1C2=O	18 µM	23 µM	25 µM	11 µM	13 µM	43 µM	18 µM	34 µM	25 µM	22 µM	27 µM
C=C(C)c1cc(=O)c2c(C)cc3c(c2o1)C(=O)c1c(O)cccc1C3=O	1.6 µM	1.8 µM	1.5 µM	1.6 µM	1.4 µM	5.9 µM	3.4 µM	2 µM	4.7 µM	1.7 µM	3.9 µM
CCCc1cc(=O)c2c(C)cc3c(c2o1)C(=O)c1c(O)cccc1C3=O	3.2 µM	1.6 µM	1.2 µM	2.4 µM	1.8 µM	1.8 µM	2.8 µM	1.7 µM	1.7 µM	1.5 µM	1.4 µM
CC(=O)c1cc2c(C)cc3c(c2o1)C(=O)c1c(OC(C)C)cccc1C3=O	9.7 µM	5.8 µM	1.9 µM	5 µM	3.5 µM	4.6 µM	8.4 µM	9.7 µM	2.2 µM	2.3 µM	17 µM
Cc1cc2c(c3oc(C(=O)c4ccccc4)cc13)C(=O)c1c(OC(C)C)cccc1C2=O	1.4 µM	1.77 µM	0.95 µM	2.1 µM	1.1 µM	0.83 µM	2.3 µM	1.7 µM	36 µM	2.2 µM	2.9 µM
CCCc1cc2c(C)cc3c(c2o1)C(=O)c1c(O)cccc1C3=O	1.2 µM	2.3 µM	0.86 µM	1.5 µM	2.2 µM	0.88 µM	6.6 µM	1.7 µM	1 µM	1.3 µM	3.1 µM
Cc1cc2c(c3oc(=O)c(CCCC#N)cc13)C(=O)c1c(O)cccc1C2=O	14 µM	12 µM	3.2 µM	10 µM	12 µM	11 µM	11 µM	15 µM	22 µM	9.8 µM	9 µM

Further lines, with some results ahead:

GI50 [2]	GI50 [4]	GI50 [5]	GI50 [6]	GI50 [7]	Compound	GI50 [1]	GI50 [3]	GI50 [8]	GI50 [9]	GI50 [10]	GI50 [11]
11 µM	15 µM	26 µM	19 µM	16 µM	CCC(C)(O)c1cc2c(C)cc3c(c2oc1=O)C(=O)c1c(OC(C)C)cccc1C3=O (stereo unspecified)	22 µM	25 µM	14 µM	9 µM	23 µM	16 µM
15 µM	17 µM	20 µM	21 µM	19 µM	Cc1cc2c(c3oc(=O)c(CCCCl)cc13)C(=O)c1c(OC(C)C)cccc1C2=O	33 µM	16 µM	20 µM	15 µM	19 µM	19 µM
0.94 µM	0.51 µM	0.29 µM	0.34 µM	0.28 µM	Cc1cc2c(c3oc(CCC(F)(F)F)cc(=O)c13)C(=O)c1c(O)cccc1C2=O	0.2 µM	2.9 µM	0.28 µM	0.49 µM	0.48 µM	0.87 µM
17 µM	18 µM	25 µM	12 µM	15 µM	CCCCCCc1cc2c(C)cc3c(c2o1)C(=O)c1c(O)cccc1C3=O	21 µM	25 µM	13 µM	32 µM	9.3 µM	17 µM
4.5 µM	5.7 µM	4.8 µM	5.3 µM	4.1 µM	CCc1cc(=O)c2c(C)cc3c(c2o1)C(=O)c1c(OC)cccc1C3=O	4.1 µM	14 µM	5.4 µM	4.3 µM	6.5 µM	4.8 µM
4.7 µM	4.8 µM	2 µM	2 µM	2.1 µM	CC(=O)c1cc2c(C)cc3c(c2o1)C(=O)c1c(O)cccc1C3=O	2.9 µM	5.5 µM	9.5 µM	1.8 µM	1.5 µM	9.6 µM
13 µM	9 µM	28 µM	7.3 µM	21 µM	Cc1cc2c(c3oc(C(C)O)cc13)C(=O)c1c(O)cccc1C2=O (stereo unspecified)	19 µM	20 µM	15 µM	17 µM	12 µM	17 µM
13 µM	17 µM	29 µM	12 µM	14 µM	Cc1cc2c(c3oc(=O)c(C(C)(C)C)cc13)C(=O)c1c(OC(C)C)cccc1C2=O	33 µM	17 µM	12 µM	12 µM	12 µM	20 µM
5.6 µM	4 µM	8.8 µM	7 µM	5.3 µM	CCC(C)(OCc1ccccc1)c1cc2c(C)cc3c(c2oc1=O)C(=O)c1c(O)cccc1C3=O (stereo unspecified)	6.7 µM	14 µM	3.9 µM	3.9 µM	6.1 µM	5.1 µM
1.9 µM	0.59 µM	0.44 µM	0.45 µM	0.66 µM	Cc1cc2c(c3oc(CCCCl)cc13)C(=O)c1c(O)cccc1C2=O	0.38 µM	0.97 µM	0.55 µM	37 µM	0.69 µM	1.9 µM

From ChEMBL document CHEMBL3596100, “The synthesis and biological activity of novel anthracenone-pyranones and anthracenone-furans” (Bioorg Med Chem, 2015)
